We go through one compound from ChEMBL document CHEMBL4811252, “Identification of novel 1,3-diaryl-1,2,4-triazole-capped histone deacetylase 6 inhibitors with potential anti-gastric cancer activity” (Eur J Med Chem, 2021).

The target of one series is Histone deacetylase 2 (Homo sapiens, UniProt Q92769). Description: Inhibition of HDAC2 (unknown origin).
Series [1] deals with MGC-803. The series can be described thus: Antiproliferative activity against human MGC803 cells at 2 to 8 uM after 72 hrs by EdU staining based assay. Type of series: functional, cell-based. The conditions noted are these: dose 2-8 µM. The method, boiled down: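 MGC803 cells exposed to 0, 2, 4 or 8 µM for 72 h in 24-well plates, then EdU staining per kit instructions. EdU+ cells were imaged by immunofluorescence and quantified. Mean ± SD of three independent experiments; DMSO control.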

The subject of series [2] is MGC-803. The series can be described thus: Induction of apoptosis in human MGC803 cells assessed as increase in PARP expression after 48 hrs by Western blotting analysis. The conditions noted are these: dose 2-8 µM. It counts as functional, cell-based. The method, boiled down: (§1)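 MGC803 cells treated for 48 h, then lysed (0.1% SDS, 150 mM NaCl, 25 mM Tris-HCl, 1% deoxycholate, 1% NP-40, 1% PMSF). Protein quantified by BCA and resolved on 8–10% SDS-PAGE onto PVDF. Blocked in 5% milk, primary antibodies overnight at 4 °C, HRP secondary, ECL. GAPDH, total α-tubulin and H3 as references. Mean ± SD of three experiments.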
In general terms: In western blotting, separated proteins are transferred to a membrane and probed.

The next series deals with Histone deacetylase 3 (Homo sapiens, UniProt O15379). The series can be described thus: Inhibition of HDAC3 (unknown origin).
Series [3] in a line: Acute toxicity in C57BL/6 mouse assessed as liver tissue damage at 2 g/kg, po administered via gavage measured up to 14 days by HE staining based assay. Type of series: organism-based. As to conditions: in vivo, 2000 mg/kg, 336 h, time <=14 day. The essentials: (§2)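 Mice aged 8-10 weeks, 20 females and 20 males, split into two groups: vehicle control (0.5% CMC-Na) or a single oral gavage dose of 2000 mg/kg. Animals were fed and observed normally for 14 days, recording body weight, mortality and behaviour. Heart, liver, spleen, lung and kidney sections were then fixed, embedded and H&E stained.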

Series [4] concerns the target T1, Protein deacetylase HDAC6 (Homo sapiens, UniProt Q9UBN7).
T1 sequence (Q9UBN7 whole entry): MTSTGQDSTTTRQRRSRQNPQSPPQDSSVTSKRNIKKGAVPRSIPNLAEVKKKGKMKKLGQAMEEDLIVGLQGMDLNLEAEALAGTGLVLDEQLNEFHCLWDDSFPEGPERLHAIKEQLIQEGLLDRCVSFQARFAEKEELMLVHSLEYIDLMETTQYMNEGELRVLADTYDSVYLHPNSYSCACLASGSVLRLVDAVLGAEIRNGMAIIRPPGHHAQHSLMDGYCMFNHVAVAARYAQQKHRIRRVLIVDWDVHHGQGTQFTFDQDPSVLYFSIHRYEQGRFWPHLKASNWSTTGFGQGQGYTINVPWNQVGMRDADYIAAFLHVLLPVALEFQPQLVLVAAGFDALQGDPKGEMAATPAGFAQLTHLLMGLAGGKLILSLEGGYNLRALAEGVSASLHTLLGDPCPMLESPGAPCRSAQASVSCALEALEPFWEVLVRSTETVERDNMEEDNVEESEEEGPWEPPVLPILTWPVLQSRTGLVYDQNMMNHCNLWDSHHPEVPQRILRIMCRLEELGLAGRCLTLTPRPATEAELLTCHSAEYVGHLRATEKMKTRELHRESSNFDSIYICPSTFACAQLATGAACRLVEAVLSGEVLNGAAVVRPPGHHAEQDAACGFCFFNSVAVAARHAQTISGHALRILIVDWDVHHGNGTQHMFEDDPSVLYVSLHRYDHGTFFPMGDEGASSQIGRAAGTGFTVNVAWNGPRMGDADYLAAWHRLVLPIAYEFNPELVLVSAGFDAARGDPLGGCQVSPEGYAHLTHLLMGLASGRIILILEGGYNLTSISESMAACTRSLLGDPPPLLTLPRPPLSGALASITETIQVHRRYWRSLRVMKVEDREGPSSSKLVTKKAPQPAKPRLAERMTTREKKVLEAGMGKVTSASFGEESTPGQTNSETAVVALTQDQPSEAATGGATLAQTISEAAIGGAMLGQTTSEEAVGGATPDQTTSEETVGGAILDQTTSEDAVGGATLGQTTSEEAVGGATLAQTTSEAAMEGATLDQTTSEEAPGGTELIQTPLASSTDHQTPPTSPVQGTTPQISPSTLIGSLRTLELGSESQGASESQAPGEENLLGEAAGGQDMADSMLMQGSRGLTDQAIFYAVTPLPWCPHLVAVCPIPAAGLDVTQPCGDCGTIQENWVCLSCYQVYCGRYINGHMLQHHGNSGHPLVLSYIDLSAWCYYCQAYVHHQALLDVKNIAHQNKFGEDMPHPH
The series can be described thus: Binding affinity to recombinant human HDAC6 by BLI assay.

Series [5] can be described thus: Acute toxicity in C57BL/6 mouse assessed as behavioral abnormalities at 2 g/kg, po administered via gavage measured up to 14 days. Type of series: organism-based. The conditions noted are these: in vivo, 2000 mg/kg, 336 h, time <=14 day. The method, boiled down:
as §2

The subject of series [6] is MGC-803. The series can be described thus: Inhibition of cell invasion in human MGC803 cells after 72 hrs by transwell assay. As to conditions: dose 2-8 µM. Type of series: functional, cell-based. The essentials: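 Matrigel-coated transwell: cells in upper chamber with 1% FBS medium, 20% FBS medium below, compound added, 72 h. Cells fixed in 4% paraformaldehyde, DAPI-stained, then imaged and analyzed by high-content analysis. Mean ± SD of three experiments versus DMSO.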

Series [7] relates to MGC-803. Description: Induction of apoptosis in human MGC803 cells assessed as viable cells at 4 uM measured after 48 hrs by Annexin-V FITC/PI staining based flow cytometry (reference value: 92.33%). It counts as functional. The conditions noted are these: read-out: Activity. For orientation: A flow cytometer gives signals particle by particle.
A further series deals with T2, Histone deacetylase 8 (Homo sapiens, UniProt Q9BY41).
T2 sequence (Q9BY41 whole entry): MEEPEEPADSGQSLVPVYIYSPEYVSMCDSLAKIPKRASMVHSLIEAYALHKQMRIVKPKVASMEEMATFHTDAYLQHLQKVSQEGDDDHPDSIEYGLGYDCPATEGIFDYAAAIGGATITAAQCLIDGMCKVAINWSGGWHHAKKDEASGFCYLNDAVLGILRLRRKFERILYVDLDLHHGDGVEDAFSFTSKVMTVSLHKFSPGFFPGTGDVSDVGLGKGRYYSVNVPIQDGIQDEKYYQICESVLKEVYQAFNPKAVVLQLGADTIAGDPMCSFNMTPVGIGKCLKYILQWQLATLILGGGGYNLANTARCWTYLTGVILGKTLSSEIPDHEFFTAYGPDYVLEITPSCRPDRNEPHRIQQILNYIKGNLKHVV
Description: Inhibition of HDAC8 (unknown origin).

Series [8] relates to MGC-803. The series can be described thus: Induction of apoptosis in human MGC803 cells assessed as early apoptotic cells at 4 uM measured after 48 hrs by Annexin-V FITC/PI staining based flow cytometry (reference value: 0.19%). It counts as functional.
For series [9], the target named is T3, Protein deacetylase HDAC6 (Homo sapiens) (UniProt Q9UBN7).
T3 sequence (whole entry): T1 sequence (Q9UBN7 whole entry)
Description: Inhibition of HDAC6 in human MGC803 cells assessed as accumulation of acetylated alpha-tubulin level after 48 hrs by Western blotting analysis. It counts as cell-based. The conditions noted are these: MGC-803, dose 2-8 µM. The method, boiled down:
as §1

Series [10] can be described thus: Acute toxicity in C57BL/6 mouse assessed as spleen tissue damage at 2 g/kg, po administered via gavage measured up to 14 days by HE staining based assay. The conditions noted are these: in vivo, 2000 mg/kg, 336 h, time <=14 day. Type of series: organism-based. The method, boiled down:
as §2

In series [11] the test system is MGC-803. Description: Induction of apoptosis in human MGC803 cells assessed as early apoptotic cells at 8 uM measured after 48 hrs by Annexin-V FITC/PI staining based flow cytometry (reference value: 0.19%). It counts as functional.

Activity calls are given as the source filed them. No cut-off for these calls is given here.

Histone deacetylase 2, sequence (Q92769 whole entry): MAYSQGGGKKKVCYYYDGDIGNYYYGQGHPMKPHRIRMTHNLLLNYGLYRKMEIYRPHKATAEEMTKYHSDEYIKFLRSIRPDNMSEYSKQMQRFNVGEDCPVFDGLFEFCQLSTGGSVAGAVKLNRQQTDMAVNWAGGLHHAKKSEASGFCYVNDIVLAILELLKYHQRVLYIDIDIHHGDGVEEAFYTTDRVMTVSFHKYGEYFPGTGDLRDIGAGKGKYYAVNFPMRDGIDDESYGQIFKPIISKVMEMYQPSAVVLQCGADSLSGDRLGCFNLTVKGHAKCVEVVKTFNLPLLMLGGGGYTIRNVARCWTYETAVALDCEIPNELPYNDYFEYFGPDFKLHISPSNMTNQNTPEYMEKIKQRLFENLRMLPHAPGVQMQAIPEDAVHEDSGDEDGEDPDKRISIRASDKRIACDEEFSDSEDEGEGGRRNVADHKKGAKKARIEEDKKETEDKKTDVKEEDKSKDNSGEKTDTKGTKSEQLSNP
Histone deacetylase 3, sequence (O15379 whole entry): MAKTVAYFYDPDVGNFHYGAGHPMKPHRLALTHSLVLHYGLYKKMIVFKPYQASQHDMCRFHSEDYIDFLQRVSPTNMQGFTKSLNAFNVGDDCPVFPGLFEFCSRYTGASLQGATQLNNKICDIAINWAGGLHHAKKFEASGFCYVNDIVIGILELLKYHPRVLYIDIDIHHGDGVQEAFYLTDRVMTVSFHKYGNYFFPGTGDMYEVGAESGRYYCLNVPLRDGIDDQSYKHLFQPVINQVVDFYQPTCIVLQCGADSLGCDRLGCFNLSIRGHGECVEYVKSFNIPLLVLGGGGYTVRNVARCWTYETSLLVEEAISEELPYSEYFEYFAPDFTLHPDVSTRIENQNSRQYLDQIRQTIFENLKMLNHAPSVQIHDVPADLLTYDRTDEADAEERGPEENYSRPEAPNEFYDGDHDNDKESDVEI

A word on the IC50: it is the midpoint of a concentration-inhibition curve. Low readings indicate inhibition by little substance, high ones a need for much substance. Usually Kd stands for the constant that tells how readily two partners part at equilibrium. Consider `Cc1ccc(-c2nc(CNc3ccc(C(=O)NO)cc3)n(-c3ccccc3)n2)s1`, for which the IC50 came out at 224 nM at Histone deacetylase 2, 235 nM on Histone deacetylase 3 and 349 nM against Histone deacetylase 8. In the series on MGC-803 [1], the outcome was Active. The Activity entry in the series with MGC-803 [2] was “Dose-Dependent Effect”; in series [3] it was “Non-Toxic”; in series [5] it was “Non-Toxic”; with MGC-803 [8], 2.95%; in [10] it was “Non-Toxic”; in the series on MGC-803 [11], 8.76%. For the same compound, the dissociation constant (Kd) in series [4] came to 7.1 nM. For the same compound, the inhibition result (in the series on MGC-803 [6]; in [9]) was “Dose-Dependent Effect” throughout. Moreover, in the series on MGC-803 [7], the viability at 4 µM amounted to 79.3%.
